Data published in article PMC3672992 (Therapeutic drug monitoring, 2008).
Read-outs that look alike come from different tables or passages of the source.

What was measured:
[1] = without ritonavir boosting, cited from earlier work
[2] = cited from earlier work
[3] = mild hepatic impairment group; cited from earlier work
[4] = Steady-state pharmacokinetics of unbound lopinavir; format: in vivo, human
[5] = Steady-state plasma pharmacokinetics of total lopinavir; format: in vivo, human; conditions: for Total lopinavir Ctrough / Total lopinavir tmax: steady-state, median (IQR)
[6] = Steady-state plasma pharmacokinetics of total ritonavir; format: in vivo, human
Summary of the method: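 HIV-infected Caucasian adults took protease-inhibitor combination capsules at 400/100 mg twice daily (266/66 mg if under 50 kg) with standardized meals. After at least 2 wk of dosing, blood was drawn predose and 1, 2, 3, 4, 6, 8 and 12 h after the morning dose. EDTA plasma (600g, 10 min) was stored at −80°C and assayed by HPLC-UV (linear 100–16,000 ng/mL). Ctrough is the predose, noncompartmental value.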

[7] = patients with significant liver fibrosis; cited from earlier work
[8] = Group I HIV+/HCV−, n=12, median (IQR)
[9] = Group II HIV+/HCV+, n=18, median (IQR)
[10] = Group III HIV+/HCV+ with cirrhosis, n=6, median (IQR)
[11] = Group III HIV+/HCV+ with cirrhosis, n=9

SMILES: Cc1c(O)cccc1C(=O)N[C@@H](CSc1ccccc1)[C@H](O)CN1C[C@H]2CCCC[C@H]2C[C@H]1C(=O)NC(C)(C)C [NFV, nelfinavir]
- NFV AUC(0–12) fold higher relative to noncoinfected HIV+ control group ([1]; HIV+/HCV+ patients with cirrhosis): 2.5 fold
- NFV AUC(0–12) fold higher relative to noncoinfected HIV+ control group ([1]; HIV+/HCV+ patients): 1.3 fold

SMILES: O=C1Nc2ccc(Cl)cc2[C@@](C#CC2CC2)(C(F)(F)F)O1 [efavirenz]
- Efavirenz plasma concentration ([2]; HCV-coinfected individuals without cirrhosis): 1.9 µg/mL
- Efavirenz plasma concentration ([2]; patients with cirrhosis, P = 0.001): 3.4 µg/mL

SMILES: Cc1cccc(C)c1OCC(=O)N[C@@H](Cc1ccccc1)[C@@H](O)C[C@H](Cc1ccccc1)NC(=O)[C@H](C(C)C)N1CCCNC1=O [lopinavir]
- Percentage of unbound LPV [3]: 0.89%
- Unbound lopinavir AUCu(0–12) [4, 8]: 0.87 (0.77–1.21) μg*h/mL
- Unbound lopinavir Cu,max [4, 8]: 0.12 (0.10–0.14) μg/mL
- Unbound lopinavir Cu,trough [4, 8]: 0.05 (0.03–0.08) μg/mL
- Unbound lopinavir AUCu(0–12) [4, 9]: 1.21 (0.73–1.43) μg*h/mL
- Unbound lopinavir Cu,max [4, 9]: 0.13 (0.10–0.18) μg/mL
- Unbound lopinavir Cu,trough [4, 9]: 0.07 (0.05–0.10) μg/mL
- Unbound lopinavir AUCu(0–12) [4, 10]: 1.41 (1.14–1.85) μg*h/mL
- Unbound lopinavir Cu,max [4, 10]: 0.16 (0.14–0.18) μg/mL
- Unbound lopinavir Cu,trough [4, 10]: 0.08 (0.03–0.10) μg/mL
- Total lopinavir Ctrough ([5]; Group I HIV+/HCV−, n=24): 7.4 (4.1–10.0) μg/mL
- Total lopinavir Ctrough ([5]; Group II HIV+/HCV+, n=23): 6.4 (4.5–10.1) μg/mL
- Total lopinavir tmax ([5]; Group II HIV+/HCV+, n=23): 4.0 (4.0–6.0) h
- Total lopinavir Ctrough [5, 11]: 7.0 (5.7–7.6) μg/mL
- Total lopinavir tmax [5, 11]: 4.0 (4.0–6.0) h
- Increase in drug clearance (compensatory effect) ([5]; HIV/HCV-coinfected patients with cirrhosis versus HIV+/HCV− patients): ~ 29%

SMILES: CC(C)c1nc(CN(C)C(=O)N[C@H](C(=O)N[C@@H](Cc2ccccc2)C[C@H](O)[C@H](Cc2ccccc2)NC(=O)OCc2cncs2)C(C)C)cs1 [ritonavir]
- Total ritonavir Ctrough ([6]; Group I HIV+/HCV−, n=14, median (IQR)): 0.57 (0.51–0.77) μg/mL
- Total ritonavir Ctrough ([6]; Group II HIV+/HCV+, n=15, median (IQR)): 0.50 (0.23–0.73) μg/mL
- Total ritonavir Ctrough ([6]; Group III HIV+/HCV+ with cirrhosis, n=4, median (IQR)): 0.70 (0.65–0.72) μg/mL

SMILES: CCC[C@@]1(CCc2ccccc2)CC(O)=C([C@H](CC)c2cccc(NS(=O)(=O)c3ccc(C(F)(F)F)cn3)c2)C(=O)O1 [tipranavir]
- Change in tipranavir concentrations [7]: significant increase
